# From ChEMBL document CHEMBL2146361, “Identification of novel α7 nicotinic receptor ligands by in silico screening against the crystal structure of a chimeric α7 receptor ligand binding domain” (Bioorg Med Chem, 2012)
# Target: Neuronal acetylcholine receptor subunit alpha-7 (Homo sapiens, UniProt P36544)
# Assay: Displacement of [3H]epibatidine from chimeric human alpha7-5-HT3A receptor expressed in HEK293 cells after 2 hrs by scintillation counter analysis
# Format: cell-based
# Method in brief: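 HEK293 cells grown in DMEM:F12 with 10% fetal calf serum at 37 °C, 7% CO₂, transiently transfected (PEI) and harvested after 2–3 days. 50 μg membranes incubated in 10 mM HEPES pH 7.4 with 3 nM [³H]epibatidine, ≥2 h at 4 °C, 10-point competition; non-specific binding with 3 mM (−)-nicotine.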
# Sequence of Neuronal acetylcholine receptor subunit alpha-7 (P36544 23-502 limits assumed): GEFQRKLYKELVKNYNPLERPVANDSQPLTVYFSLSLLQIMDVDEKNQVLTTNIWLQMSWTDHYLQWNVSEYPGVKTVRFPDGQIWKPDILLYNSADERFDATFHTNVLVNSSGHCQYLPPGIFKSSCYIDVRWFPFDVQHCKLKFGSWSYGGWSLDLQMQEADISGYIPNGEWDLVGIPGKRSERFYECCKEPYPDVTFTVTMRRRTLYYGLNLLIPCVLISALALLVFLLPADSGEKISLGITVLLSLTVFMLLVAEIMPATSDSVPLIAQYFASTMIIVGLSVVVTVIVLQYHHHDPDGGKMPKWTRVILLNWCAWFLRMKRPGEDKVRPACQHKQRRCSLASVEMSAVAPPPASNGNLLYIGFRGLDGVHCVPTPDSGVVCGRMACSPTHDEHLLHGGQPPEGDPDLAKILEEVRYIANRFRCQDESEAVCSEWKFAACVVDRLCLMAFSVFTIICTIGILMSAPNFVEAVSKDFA
Compound,pKi,pKd,Ki
Clc1ccc(C2CC3CCC2N3)cn1 (configuration not stated) [EPIBATIDINE],,8.2,
N#CCOCC(O)C[n+]1ccccc1 (configuration not stated),5.6,,
CN1CCc2[nH]c3ccccc3c2C1,5.2,,
CC1CCN2CCc3c([nH]c4ccccc34)C2C1 (configuration not stated),6.4,,400 nM
c1ccc(C2CN3CCC2CC3)cc1 (configuration not stated),6.7,,200 nM

# Second part, led by results:
pKi,Compound,pKd,Ki
5.8,COc1cc2c(cc1OC)C1CC(c3ccccc3)CCN1CC2 (configuration not stated),,
5.4,CC1C(c2ccccc2)NC(c2ccccc2)C(C)C1(C)O (configuration not stated),,
5.7,CC1CCN(CC(O)COc2ccc(-c3ccccc3)cc2)CC1 (configuration not stated),,
5.1,CC1CC2(CCCCCC2)NCc2ccccc21 (configuration not stated),,
5.3,CC1/C(=N/O)CC(c2ccccc2)N(C)C1c1ccccc1 (configuration not stated),,
